Experimental findings from the array DNA melting data of Ke et al. (doi:10.1101/2024.01.08.574731) are described below.

The nature of data set [1]: melting temperature; fluorescence melt of hairpins on a sequencing array, two-state fit, raised by 9.35 °C to match UV melts. The following applies: sodium 0.088 M. An outline of the steps: (§1)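 Library hairpins on a sequenced MiSeq flow cell carried annealed Cy3 and quencher oligos, and their Cy3 fluorescence was imaged in 50 mM Na-HEPES pH 8.0 with 25 mM NaCl, in 2.5 °C steps up to 60 °C. Signals were normalised to Cy3 before quenching and to control constructs. Melting temperature and folding enthalpy were obtained from bootstrapped two-state fits, combined by inverse-variance weighting across four replicates, and the fitted temperatures were then raised by 9.35 °C to match UV melts.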

Data set [2] in a line: folding enthalpy; higher = less favourable; fluorescence melt of hairpins on a sequencing array, two-state fit. The following applies: sodium 0.088 M. An outline of the steps:
as §1

For the sequence GATCACCCTTGTGATC ((((((....)))))), the Tm in data set [1] came to 54.9 °C. Further, the folding enthalpy in data set [2] was -43.7 kcal/mol.
The corresponding values for GCGGCCGGAAACGACCGC ((((.((....)).)))) are 67.2 °C and -34.9 kcal/mol.
For GTGGTATCGAAAGATCAC (((..(((....)))))), in that order: 33.3 °C and -23.8 kcal/mol.
For GATCAGCCCACTGATC ((((((....)))))), the Tm in data set [1] amounted to 51.6 °C. Besides, the folding enthalpy in data set [2] is -37.6 kcal/mol.
The corresponding values for GATCTCCCGTGAGATC ((((((....)))))) are 52.5 °C and -35.4 kcal/mol.
The corresponding values for GACAGCCCGAAAGGGGTC (((..(((....)))))) are 34.6 °C and -11.4 kcal/mol.
The corresponding values for GCGGGCTCCCGC ((((....)))) are 66 °C and -23.8 kcal/mol.
As to GATCTAGTTTAGATC ((((((...)))))), in data set [1], the Tm worked out at 40.7 °C. Besides, the folding enthalpy in data set [2] was -30.3 kcal/mol.
The corresponding values for GCTCCCGCGAAAGCGAGC (((..(((....)))))) are 37.5 °C and -10.7 kcal/mol.
Turning to GGTTTCGAAAGAATAACC ((((((....)))..))), the Tm in data set [1] came to 31.5 °C. Moreover, the folding enthalpy in data set [2] is -20.1 kcal/mol.
On to GATCAATCACTTGATC ((((((....)))))), for which, in data set [1], the Tm came to 43.2 °C. The folding enthalpy in data set [2] is -29.9 kcal/mol.
The corresponding values for GTCAACGAAAGTTGAGAC ((((((....)))..))) are 43.3 °C and -12.2 kcal/mol.
In the case of GATCATGTTCATGATC ((((((....)))))), the Tm in data set [1] worked out at 52.5 °C. For the same sequence, in data set [2], the folding enthalpy was -43.1 kcal/mol.
On to GACACCCGAAAGGGGTC (((.(((....)))))), for which the Tm in data set [1] amounted to 54.8 °C. The folding enthalpy in data set [2] was -18.5 kcal/mol.
For GATCTCACGAGAGATC ((((((....)))))), in that order: 52.3 °C and -39.5 kcal/mol.
With GGGATCGCGAAAGCGCCC (((..(((....)))))), the Tm in data set [1] stood at 40.6 °C. In addition, the folding enthalpy in data set [2] is -13.8 kcal/mol.
CATTCGAAAGAATG (((((....))))): in data set [1], the Tm was determined as 49.7 °C. Moreover, in data set [2], the folding enthalpy was -23.2 kcal/mol.
The corresponding values for GTGCGCGAAAGCGATCAC ((((((....)))..))) are 41 °C and -13.4 kcal/mol.
For GATCCTTTGTAGGATC ((((((....)))))), in that order: 52.6 °C and -39.7 kcal/mol.
For GCACAGGGAAACCTACGC ((..(((....)))..)), in that order: 34.9 °C and -15.8 kcal/mol.
Regarding GATCAACTTTTGATC ((((((...)))))), the Tm in data set [1] came to 43.2 °C. For the same sequence, the folding enthalpy in data set [2] is -30.7 kcal/mol.
GTAAGCGAAAGCTGCTAC ((((((....)))..))): in data set [1], the Tm stood at 41 °C. In addition, the folding enthalpy in data set [2] is -12.7 kcal/mol.
In the case of GACGAAGGAAACTTCGTC (((((((....))))))), in data set [1], the Tm came to 63.5 °C. Also, the folding enthalpy in data set [2] is -43.9 kcal/mol.
For GGTTTCGAAAGAACCACC ((((((....)))..))), in that order: 34.4 °C and -17.1 kcal/mol.
The corresponding values for GAACGCGAAAGCGGTTC ((((((....))).))) are 57.3 °C and -14.3 kcal/mol.
The corresponding values for TCGCTGAAAAGCGA (((((....))))) are 68.8 °C and -17.4 kcal/mol.
Take GTGCATGAAAATGCAC ((((((....)))))): the Tm in data set [1] amounted to 67 °C. Moreover, the folding enthalpy in data set [2] is -31.6 kcal/mol.
On to GTCCCCGAAAGGGCCGAC ((((((....)))..))), for which, in data set [1], the Tm was found to be 33 °C. In addition, the folding enthalpy in data set [2] is -12.1 kcal/mol.
Consider GTGTGGGGAAACCCACAC (((((((....))))))), for which the Tm in data set [1] came out at 69 °C. In addition, the folding enthalpy in data set [2] was -32.3 kcal/mol.
For GCGGGCGCCGC ((((...)))), in that order: 60.6 °C and -9.79 kcal/mol.
Turning to GATCACAGCAGTGATC ((((((....)))))), in data set [1], the Tm came out at 59.5 °C. The folding enthalpy in data set [2] was -40.3 kcal/mol.
Regarding GCTACGACGAAAGTCAGC (((..(((....)))))), the Tm in data set [1] was 37 °C. Besides, the folding enthalpy in data set [2] was -17 kcal/mol.
Turning to GATCACTCCAGTGATC ((((((....)))))), the Tm in data set [1] is 58.4 °C. Further, the folding enthalpy in data set [2] was -30.5 kcal/mol.
Consider GCTGACCGAAAGGTAAGC (((.(((....))).))), for which the Tm in data set [1] worked out at 57.8 °C. In data set [2], the folding enthalpy is -33.5 kcal/mol.
Consider GCCTACGAAAGTATAGGC ((((((....)))..))), for which the Tm in data set [1] was found to be 49.3 °C. For the same sequence, the folding enthalpy in data set [2] is -25.5 kcal/mol.
With GAAACGCCGAAAGGCTTC (((..(((....)))))), the Tm in data set [1] was 23.1 °C. For the same sequence, the folding enthalpy in data set [2] was -7.92 kcal/mol.
Consider GTCCCGGGAAACCGAGAC (((.(((....))).))), for which the Tm in data set [1] was 46.3 °C. Further, the folding enthalpy in data set [2] is -25.8 kcal/mol.
Regarding GATCGCGAAAGCGCATC ((((((....))).))), the Tm in data set [1] amounted to 51.4 °C. Also, the folding enthalpy in data set [2] is -15.3 kcal/mol.
On to GACAGTGGAAACATTGTC ((((.((....)).)))), for which, in data set [1], the Tm came to 43 °C. Besides, the folding enthalpy in data set [2] was -32.4 kcal/mol.
For GAGCTCGGAAACAAGCTC (((((.(....).))))), in that order: 43 °C and -30 kcal/mol.
For GTGTGTTCGAAAGAACAC (((..(((....)))))), in that order: 64.2 °C and -15.7 kcal/mol.
The corresponding values for GTTTTTCGAAAGAAGAAC (((.(((....))).))) are 37.3 °C and -32.5 kcal/mol.
For CGCGGAACGATCCGCG ((((((....)))))), the Tm in data set [1] is 67.6 °C. In data set [2], the folding enthalpy was -31.8 kcal/mol.
For GATCTGGTCGCAGATC ((((((....)))))), in that order: 52.4 °C and -24.9 kcal/mol.
Take GCGAGGCGAAAGCGTTGC ((.(.((....)).).)): in data set [1], the Tm is 55.5 °C. Also, the folding enthalpy in data set [2] is -18.6 kcal/mol.
Turning to GCGAAGCGAAAGCTCAGC ((..(((....)))..)), the Tm in data set [1] is 41.1 °C. Also, the folding enthalpy in data set [2] was -7.68 kcal/mol.
For GTCGCGGGAAACCGCAAC ((.((((....)))).)), in that order: 44.1 °C and -13.3 kcal/mol.
For GCAGTTGGAAACAACCGC ((.((((....)))).)), in that order: 44.1 °C and -23.6 kcal/mol.
Consider GGCAGAGGAAACTCCGCC (((.(((....))).))), for which the Tm in data set [1] came out at 47.5 °C. In data set [2], the folding enthalpy is -28.1 kcal/mol.
Regarding GATCTACCCGTAGATC ((((((....)))))), the Tm in data set [1] turned out to be 50.8 °C. In addition, the folding enthalpy in data set [2] is -42.1 kcal/mol.
The corresponding values for GGAGTGGGAAACCGTTCC (((..((....))..))) are 32.3 °C and -17.8 kcal/mol.
As to GACCGCGAAAGCGCTGTC ((((((....)))..))), the Tm in data set [1] was 39 °C. Besides, the folding enthalpy in data set [2] was -14.3 kcal/mol.
Consider GGTGAGGGAAACCTTACC (((.(((....))).))), for which the Tm in data set [1] turned out to be 46.6 °C. The folding enthalpy in data set [2] was -33.9 kcal/mol.
On to GGGTCAGGAAACTGACTC (.(((((....))))).), for which, in data set [1], the Tm was 51.8 °C. Also, the folding enthalpy in data set [2] was -30.7 kcal/mol.
The corresponding values for GATGGCGGAAACACCATC (((((.(....).))))) are 47.2 °C and -34.3 kcal/mol.
The corresponding values for GTTCACTCGAAAGAGAAC (((..(((....)))))) are 27.8 °C and -9.99 kcal/mol.
For GTAACCGAAAGGTTGTAC ((((((....)))..))), in that order: 33.4 °C and -10.4 kcal/mol.
Turning to GCCGGGCGAAAGCATGGC (((..((....))..))), in data set [1], the Tm turned out to be 64.9 °C. The folding enthalpy in data set [2] is -26.8 kcal/mol.
In the case of GGGATGGGAAACCGTCCC ((((.((....)).)))), the Tm in data set [1] was 56.5 °C. Besides, the folding enthalpy in data set [2] was -50.5 kcal/mol.
On to GTCTGCGAAAGCAGAGAC ((((((....)))..))), for which the Tm in data set [1] is 51.4 °C. In data set [2], the folding enthalpy is -9.97 kcal/mol.
For GCCAGGCCGAAAGGCGGC (((..(((....)))))), in that order: 64.9 °C and -18.4 kcal/mol.
Regarding GTTAGAGAAATCTAAC ((((((....)))))), the Tm in data set [1] worked out at 38.4 °C. In addition, the folding enthalpy in data set [2] was -27.9 kcal/mol.
On to GCTAACGAAAGTTTCAGC ((((((....)))..))), for which the Tm in data set [1] was 29.7 °C. Moreover, the folding enthalpy in data set [2] is -14.2 kcal/mol.
Take GTCTTCGAAAGAAGTGAC ((((((....)))..))): the Tm in data set [1] was determined as 34 °C. Also, the folding enthalpy in data set [2] is -13.3 kcal/mol.
In the case of GACGTCCCGAAAGGGGTC (((..(((....)))))), the Tm in data set [1] worked out at 39.9 °C. Further, in data set [2], the folding enthalpy was -10.9 kcal/mol.
GCATATGAAAATATGC ((((((....)))))): the Tm in data set [1] turned out to be 52.9 °C. For the same sequence, the folding enthalpy in data set [2] was -29.2 kcal/mol.
For GCATTCCGAAAGGATTGC (((.(((....))).))), in that order: 54.4 °C and -35.6 kcal/mol.
For GACAACGAAAGTTAGGTC ((((((....)))..))), in that order: 33.7 °C and -14.6 kcal/mol.
For GGTGATGGAAACACCACC ((((.((....)).)))), in that order: 46.6 °C and -23.8 kcal/mol.
With GGACTCGGAAACGAATCC (((.(((....))).))), the Tm in data set [1] was found to be 40.9 °C. Besides, the folding enthalpy in data set [2] is -26.7 kcal/mol.
Consider CGAGACGGAAACGTATCG (((.(((....))).))), for which the Tm in data set [1] came out at 52.1 °C. Moreover, in data set [2], the folding enthalpy is -34.6 kcal/mol.
As for GAGACAGAAATGTCTC ((((((....)))))), the Tm in data set [1] stood at 52.5 °C. The folding enthalpy in data set [2] was -34.4 kcal/mol.
For GATCTAAGCGTAGATC ((((((....)))))), the Tm in data set [1] was 36.9 °C. The folding enthalpy in data set [2] was -27 kcal/mol.
For GTTTGTGCGAAAGCAAAC (((..(((....)))))), in that order: 41.5 °C and -18.2 kcal/mol.
